Results as given in ChEMBL document CHEMBL1811908, “Design of HIV-1 integrase inhibitors targeting the catalytic domain as well as its interaction with LEDGF/p75: a scaffold hopping approach using salicylate and catechol groups” (Bioorg Med Chem, 2011).

Assays:
[1] = Inhibition of HIV1 His6-tagged integrase-LEDGF/p75 interaction after 30 mins by AlphaScreen assay
Method in brief: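 His6-tagged IN (300 nM final) preincubated with compound (0.1–100 μM) 30 min at 4°C in 25 mM Tris-HCl pH 7.4, 150 mM NaCl, 1 mM MgCl2, 0.01% Tween-20, 0.1% BSA; 100 nM Flag-LEDGF/p75 added, 1 h at 4°C. Ni-chelate acceptor and anti-Flag donor beads (20 μg/ml each) added, 1 h at 30°C; AlphaScreen emission read.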

[2] = biological target: T1, Human immunodeficiency virus type 1 integrase (Human immunodeficiency virus 1, UniProt Q7ZJM1); assay: Inhibition of wild-type HIV1 integrase strand transfer activity using [32P]-5'-end-labeled 5'-GTGTGGAAAATCTCTAGCAGT-3' as substrate after 1 hr
T1 sequence (Q7ZJM1 whole entry): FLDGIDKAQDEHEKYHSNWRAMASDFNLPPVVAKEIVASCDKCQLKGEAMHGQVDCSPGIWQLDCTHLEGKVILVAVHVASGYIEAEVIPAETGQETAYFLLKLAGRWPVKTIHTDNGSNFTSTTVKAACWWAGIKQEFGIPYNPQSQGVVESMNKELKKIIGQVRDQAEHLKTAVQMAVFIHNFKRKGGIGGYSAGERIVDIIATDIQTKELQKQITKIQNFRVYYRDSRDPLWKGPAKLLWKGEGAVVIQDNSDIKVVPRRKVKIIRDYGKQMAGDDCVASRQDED

[3] = (§1) Cytotoxicity against human NCI-H630 cells after 72 hrs by MTT assay; type: cell-based; details: NCI-H630 cells
Method in brief: (§2)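 H630 colon cancer cells seeded, attached overnight, then continuously exposed to compound (DMSO stocks) for 72 h. MTT added to 0.5 mg/mL final, 4 h at 37°C; supernatant removed, DMSO added, absorbance read at 570 nm. IC50 taken from plot of log concentration versus percentage of cells killed.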

[4] = biological target: T1, Human immunodeficiency virus type 1 integrase; assay: Inhibition of wild-type HIV1 integrase 3'-processing activity using [32P]-5'-end-labeled 5'-GTGTGGAAAATCTCTAGCAGT-3' as substrate after 1 hr
NCI-H630 = assay: as §1; type: cell-based; details: nci-h630, 72 h; method in brief: as §2

CN(C)Cc1ccc(C(=O)NCc2ccc(F)cc2)c(O)c1O
IC50 [1]: > 50 µM
IC50 [2]: 20 µM
CC50 at 72 h [3]: > 10 µM
IC50 [4]: > 100 µM

O=C(NCc1ccco1)c1cccc(O)c1O
IC50 [1]: 89 µM
IC50 [2]: 15 µM
CC50 at 72 h [3]: > 40 µM
IC50 [4]: 90 µM

O=C(O)c1c(O)cccc1OCc1ccc2ccccc2c1
IC50 [2]: 186 µM
CC50 at 72 h [3]: > 40 µM
IC50 [4]: > 100 µM

O=C(NCc1ccc(F)cc1)c1cccc(O)c1O
IC50 [1]: > 100 µM
IC50 [2]: 35 µM
CC50 at 72 h [3]: > 40 µM
IC50 [4]: 100 µM

O=C(NCc1ccc(F)cc1)c1cc(S(=O)(=O)N2CCCCC2)cc(O)c1O
IC50 [2]: 5 µM
CC50 (NCI-H630): 13 µM
IC50 [4]: 200 µM

CN(C)Cc1ccc(C(=O)NCc2ccco2)c(O)c1O
IC50 [1]: > 50 µM
IC50 [2]: 39 µM
CC50 (NCI-H630): 7 µM
IC50 [4]: > 100 µM

O=C(NCC1CCCCC1)c1cc(S(=O)(=O)N2CCCCC2)cc(O)c1O
IC50 [1]: 8 µM
IC50 [2]: 19 µM
CC50 at 72 h [3]: > 40 µM
IC50 [4]: 53 µM

CC(C)(C)NS(=O)(=O)c1cc(O)c(O)c(C(=O)NCc2ccc(F)cc2)c1
IC50 [1]: 100 µM
IC50 [2]: 8 µM
CC50 at 72 h [3]: > 10 µM
IC50 [4]: 70 µM

O=C(NC1CCCCC1)c1cccc(O)c1O
IC50 [1]: > 100 µM
IC50 [2]: > 100 µM
CC50 at 72 h [3]: > 40 µM
IC50 [4]: > 100 µM

CNC(=O)Cc1ccccc1CNC(=O)c1cccc(O)c1O
IC50 [1]: > 100 µM
IC50 [2]: 56 µM
CC50 at 72 h [3]: > 40 µM
IC50 [4]: > 100 µM

CC(=O)Nc1cc(O)c(O)c(C(=O)NCc2ccc(F)cc2)c1
IC50 [1]: > 100 µM
IC50 [2]: 14 µM
CC50 at 72 h [3]: < 10 µM
IC50 [4]: 55 µM

O=C(NCc1cccs1)c1cc(S(=O)(=O)N2CCCCC2)cc(O)c1O
IC50 [1]: > 50 µM
IC50 [2]: 44 µM
CC50 at 72 h [3]: > 40 µM
IC50 [4]: > 100 µM

O=C(NCCc1c[nH]c2ccccc12)c1cccc(O)c1O
IC50 [1]: 63 µM
IC50 [2]: 100 µM
CC50 (NCI-H630): 15 µM
IC50 [4]: 100 µM

O=C(NCc1cccs1)c1cccc(O)c1O
IC50 [1]: 95 µM
IC50 [2]: 12 µM
CC50 at 72 h [3]: > 40 µM
IC50 [4]: 83 µM

O=C(O)c1cccc(OCc2ccccc2)c1O
IC50 [2]: > 100 µM
CC50 at 72 h [3]: > 40 µM
IC50 [4]: > 100 µM

O=C(NCc1ccc(-c2cccs2)cc1)c1cccc(O)c1O
IC50 [1]: > 100 µM
IC50 [2]: 21 µM
CC50 (NCI-H630): 15 µM
IC50 [4]: > 100 µM

O=C(NO)c1ccc(OCc2ccc(F)cc2)cc1O
IC50 [2]: 100 µM
IC50 [4]: > 100 µM

COc1cc(S(=O)(=O)N2CCCCC2)cc(C(=O)NCc2ccco2)c1O
IC50 [1]: 13 µM
IC50 [2]: > 100 µM
CC50 at 72 h [3]: > 25 µM
IC50 [4]: > 100 µM

O=C(NCc1ccc2[nH]ccc2c1)c1cccc(O)c1O
IC50 [1]: 45 µM
CC50 at 72 h [3]: > 40 µM

O=C(NCc1ccc(F)c(F)c1)c1cccc(O)c1O
IC50 [1]: 56 µM
IC50 [2]: 23 µM
CC50 at 72 h [3]: > 40 µM
IC50 [4]: > 100 µM

O=C(NO)c1cc(OCc2ccc(F)cc2)ccc1O
IC50 [2]: 85 µM
IC50 [4]: > 100 µM

O=C(Nc1ccc2[nH]ccc2c1)c1cccc(O)c1O
IC50 [1]: 88 µM
IC50 [2]: 58 µM
CC50 at 72 h [3]: > 40 µM
IC50 [4]: > 100 µM

Nc1cccc(C(=O)NCc2ccco2)c1O
IC50 [1]: 51 µM
IC50 [2]: > 100 µM
CC50 at 72 h [3]: > 25 µM
IC50 [4]: > 100 µM

O=C(O)c1c(O)cccc1OCc1ccc(F)cc1
IC50 [2]: > 100 µM
CC50 at 72 h [3]: > 40 µM
IC50 [4]: > 100 µM

O=C(NCc1ccc(C(F)(F)F)cc1)c1cc(S(=O)(=O)N2CCCCC2)cc(O)c1O
IC50 [1]: > 100 µM
IC50 [2]: 11 µM
CC50 (NCI-H630): 31 µM
IC50 [4]: 89 µM

O=C(NO)c1c(O)cccc1OCc1ccc(F)cc1
IC50 [2]: 97 µM
IC50 [4]: > 100 µM

CS(=O)(=O)Nc1cc(O)c(O)c(C(=O)NCc2ccc(F)cc2)c1
IC50 [1]: 100 µM
IC50 [2]: 34 µM
IC50 [4]: > 100 µM

O=C(NC1CCNCC1)c1cccc(O)c1O
IC50 [1]: > 100 µM
IC50 [2]: > 100 µM
CC50 at 72 h [3]: > 10 µM
IC50 [4]: > 100 µM

O=C(O)c1ccc(OCc2ccccc2)cc1O
IC50 [2]: > 100 µM
CC50 at 72 h [3]: > 40 µM
IC50 [4]: > 100 µM

CNC(=O)c1cc(F)ccc1CNC(=O)c1cccc(O)c1O
IC50 [1]: > 100 µM
IC50 [2]: 100 µM
CC50 at 72 h [3]: > 40 µM
IC50 [4]: > 100 µM

O=C(NCc1ccco1)c1cc(S(=O)(=O)N2CCCCC2)cc(O)c1O
IC50 [1]: > 100 µM
IC50 [2]: 13 µM
CC50 (NCI-H630): 33 µM
IC50 [4]: > 100 µM

O=C(NCc1ccc(F)cc1)c1cccc(OCc2ccccc2)c1O
IC50 [2]: 111 µM
CC50 at 72 h [3]: > 40 µM
IC50 [4]: > 333 µM

O=C(O)c1cc(OCc2ccccc2)ccc1O
IC50 [2]: > 100 µM
CC50 at 72 h [3]: > 40 µM
IC50 [4]: > 100 µM

CNS(=O)(=O)c1cc(O)c(O)c(C(=O)NCc2ccc(F)cc2)c1
IC50 [1]: > 100 µM
IC50 [2]: 44 µM
CC50 at 72 h [3]: > 40 µM
IC50 [4]: > 100 µM

O=C(O)c1cc(OCc2ccc(F)cc2)ccc1O
IC50 [2]: > 100 µM
CC50 at 72 h [3]: > 40 µM
IC50 [4]: > 100 µM

O=C(O)c1cccc(OCc2ccc3ccccc3c2)c1O
IC50 [2]: 140 µM
CC50 at 72 h [3]: > 40 µM
IC50 [4]: > 100 µM

O=C(O)c1ccc(OCc2ccc(F)cc2)cc1O
IC50 [2]: > 100 µM
CC50 at 72 h [3]: > 40 µM
IC50 [4]: > 100 µM

O=C(NO)c1cccc(OCc2ccc(F)cc2)c1O
IC50 [2]: > 100 µM
IC50 [4]: > 100 µM

N#Cc1cc(O)c(O)c(C(=O)NCc2ccc(F)cc2)c1
IC50 [2]: 22 µM
CC50 at 72 h [3]: > 10 µM
IC50 [4]: 75 µM

O=C(NCC1CCCCC1)c1cccc(O)c1O
IC50 [1]: > 100 µM
IC50 [2]: 18 µM
CC50 (NCI-H630): 21 µM
IC50 [4]: > 100 µM

O=C(NCc1cccc2ccccc12)c1cccc(O)c1O
IC50 [1]: 34 µM
IC50 [2]: 26 µM
CC50 (NCI-H630): 21 µM
IC50 [4]: > 100 µM

O=C(O)c1cccc(OCc2ccc(F)cc2)c1O
IC50 [2]: > 100 µM
CC50 at 72 h [3]: > 40 µM
IC50 [4]: > 100 µM
